{"source": "paper PMC9884082", "about": "(Journal of Medicinal Chemistry, 2023)", "key": {"[1]": {"test_system": "pooled normal human plasma", "assay": "Human plasma clotting time", "format": "biochemical", "settings": "∼34 to ∼68 s", "method_in_brief": "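APTT was run in a fibrometer by one-stage recalcification. Test compound was mixed with citrated pooled normal human plasma and prewarmed APTT reagent (ellagic acid). After 4 min at 37 °C, clotting was started with prewarmed 25 mM CaCl₂ and time to clot recorded. A quadratic trend line fitted to the data gave the concentration doubling clotting time.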"}, "[2]": {"test_system": "CD133+/CXCR4+ (Dual Hi) HT-29 xenografts", "assay": "Dual Hi HT-29 xenograft after FUOX enrichment, IP G5C or FUOX", "format": "in vivo, NCr nude mice", "settings": "G5C 100 mg/kg IP; FUOX IP weekly", "method_in_brief": "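1 × 10⁵ FACS-sorted CD133⁺/CXCR4⁺ HT-29 cells were injected subcutaneously into NCr nude mice. Palpable tumors were enriched in vivo with 25 mg/kg 5-fluorouracil plus 2 mg/kg oxaliplatin IP weekly for 3 weeks. Mice were then randomized to vehicle, the same regimen continued, or test compound 100 mg/kg IP three times/week (14 doses). Tumors (n = 2/group) were dissociated into single cells and 1–3° spheroids (50–150 μm) counted in low-adhesion EGF/FGF stem cell medium.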"}, "HT-29 monolayer culture": {"test_system": "HT-29 monolayer culture", "assay": "Cell proliferation", "format": "cell-based, human", "settings": "MTT, 60-72 h", "method_in_brief": "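HT-29 cells kept as monolayers in DMEM:F-12 with 10% FBS and 1% penicillin/streptomycin, passaged before 70% confluence. About 2.5 × 10³ cells/well were incubated overnight (37 °C, 5% CO₂), then exposed to test compound for 60–72 h. MTT (5 mg/mL stock in PBS) was added for 2–3 h and crystals dissolved in DMSO. A590 was read and growth expressed as percent of vehicle; ≥3 replicates.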"}, "[3]": {"assay": "Mouse tail bleeding study", "format": "in vivo, wild-type ICR mice", "settings": "IV; NSGMs 1–100 mg/kg, enoxaparin 224 μg/kg"}, "[4]": {"assay": "Preliminary half-life experiments", "format": "in vivo", "settings": "data not shown"}}}
{"smiles": "CC(C)CCC[C@@H](C)[C@H]1CC[C@H]2[C@@H]3CC=C4C[C@@H](OCCCCCOc5cc(-c6oc7cc(OS(=O)(=O)[O-])cc(OCCCOc8cc(OS(=O)(=O)[O-])cc9oc(-c%10ccc(OS(=O)(=O)[O-])c(OS(=O)(=O)[O-])c%10)c(OS(=O)(=O)[O-])c(=O)c89)c7c(=O)c6OS(=O)(=O)[O-])ccc5OS(=O)(=O)[O-])CC[C@]4(C)[C@H]3CC[C@]12C.[Na+].[Na+].[Na+].[Na+].[Na+].[Na+].[Na+]", "note": "[G5C, Sodium 4-(5-(3-((2-(3-((5-(((8S,9S,10R,13R,14S,17R)-10,13-Dimethyl-17-((R)-6-methylheptan-2-yl)-2,3,4,7,8,9,10,11,12,13,14,15,16,17-tetradecahydro-1H-cyclopenta[a]phenanthren-3-yl)oxy)pentyl)oxy)-4-(sulfonatooxy)phenyl)-4-oxo-3,7-bis(sulfonatooxy)-4H-chromen-5-yl)oxy)propoxy)-4-oxo-3,7-bis(sulfonatooxy)-4H-chromen-2-yl)-1,2-phenylene Bis(sulfate)]", "values": [{"measurement": "concentration required for 2-fold increase in APTT", "setting": "[1]", "value": "~200", "unit": "µM"}, {"measurement": "ex vivo 3° spheroid growth from xenograft cells", "setting": "[2]", "value": "maintain inhibition"}, {"measurement": "cytotoxicity under monolayer conditions", "setting": "HT-29 monolayer culture", "value": "essentially benign toward monolayer cancer cell culture even at ∼400 μM"}, {"measurement": "blood loss, tail bleeding", "setting": "[3]", "value": "did not exhibit much tail bleeding phenotype"}, {"measurement": "increase in half-life over G2.2", "setting": "[4]", "value": "~50", "unit": "%"}]}
